We go through three compounds from PMC8553517 (ACS infectious diseases, 2021).

The target in series [1] is recombinant L. donovani CYP51 (Leishmania donovani, UniProt A0A3S7WRS7). In words: Fluorescence-based L. donovani CYP51 inhibition assay. It counts as biochemical.
For another series, the system named is L. donovani CYP51. In words: L. donovani CYP51 ligand binding spectra. Also on record: species or system Leishmania donovani. Particulars: titration of CYP51; absorbance maximum 431 nm, minimum 412–413 nm. An outline of the steps: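 Purified N-terminally truncated L. donovani CYP51 (CYP51-32c, His-tagged; purity by SDS-PAGE/anti-His Western blot, CO-difference spectra) at 0.5 µM, titrated in 30 mM potassium phosphate pH 7.4 with 0.1 mM EDTA and 20% glycerol. […], and sample-minus-reference difference spectra were recorded.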

The test system of another series is J774 macrophages. Description: J774 macrophage toxicity assay. It counts as cell-based, mouse. Particulars: for IC50: Mus musculus, J774, read-out: IC50 against J774 macrophages.
The target in the next series is recombinant human CYP3A4 (Homo sapiens, UniProt P08684). In words: Inhibition of recombinant human CYP3A4. It counts as in vitro ADME.
recombinant human CYP3A4, sequence (P08684 whole entry): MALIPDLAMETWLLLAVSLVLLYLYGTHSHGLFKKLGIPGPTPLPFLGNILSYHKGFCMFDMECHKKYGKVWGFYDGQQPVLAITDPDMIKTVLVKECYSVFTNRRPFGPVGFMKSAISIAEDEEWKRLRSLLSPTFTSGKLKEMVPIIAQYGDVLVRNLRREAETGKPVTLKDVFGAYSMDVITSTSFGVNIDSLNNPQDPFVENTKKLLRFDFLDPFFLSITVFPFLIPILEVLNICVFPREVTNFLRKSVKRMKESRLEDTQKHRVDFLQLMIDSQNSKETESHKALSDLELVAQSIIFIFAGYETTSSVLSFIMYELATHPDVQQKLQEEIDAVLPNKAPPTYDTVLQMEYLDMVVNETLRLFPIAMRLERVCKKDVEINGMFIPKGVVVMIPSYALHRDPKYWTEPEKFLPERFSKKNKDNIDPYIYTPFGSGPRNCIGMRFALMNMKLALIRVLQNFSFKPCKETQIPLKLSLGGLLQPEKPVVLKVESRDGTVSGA
Series [2] concerns intracellular L. donovani. In words: L. donovani-infected macrophage assay. It counts as cell-based, Leishmania donovani. Particulars: Leishmania donovani, Macrophage, read-out: IC50 against L. donovani.
The test system of another series is HepG2 cells. In words: HepG2 toxicity assay. Particulars: for IC50: Homo sapiens, HepG2, 72 h, read-out: IC50 against HepG2. It counts as cell-based.
In series [3] the test system is L. donovani-infected female BALB/c mice. In words: Murine visceral leishmaniasis model. Type of series: in vivo. Particulars: for Reduction in liver parasitemia: three days after final dose. An outline of the steps: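 Female BALB/c mice infected with L. donovani; groups of four. Dosing by oral gavage for 5 consecutive days, starting one week post-infection. Test compound was given at 75 or 37.5 mg/kg/day in 50% PEG400/50% water. Reference drug miltefosine was given at 10 mg/kg/day in water. The vehicle control group received PEG-400. Liver parasitemia was determined three days after the final dose, reported as percent reduction (mean ± S.E.M.).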

Series [4] in a line: Microsomal stability, human liver microsomes. Type of series: in vitro ADME. Background: Microsomes from liver hold many membrane-bound enzymes, among them those of drug oxidation.

“And” between values parts separate entries of the source, which are not always exact repeats. Equal entries are not always repeated.

The term IC50 denotes the concentration needed to halve the response being measured. Take `CC(C)Oc1cc(OCCCCCCCCn2ccnc2)ccc1NC(=N)c1ccccn1` [Compound 24c, N-(4-((8-(1H-imidazol-1-yl)octyl)oxy)-2-isopropoxyphenyl) picolinimidamide]: the half-maximal inhibitory concentration (IC50) is 330 ± 10 nM in series [1]; 6800 ± 200 nM with J774 macrophages; 80 ± 9 nM at recombinant human CYP3A4; 530 ± 50 nM in series [2]; 12000 ± 2000 nM in the series on HepG2 cells. The “CYP51 binding spectrum type” value with L. donovani CYP51 is reported as “typical Type II binding spectra”. Moreover, the “Selectivity index (IC50 vs. mammalian cell line/IC50 vs. L. donovani)” value in the series with J774 macrophages (J774 macrophages vs. intracellular L. donovani) turned out to be 13; with HepG2 cells (HepG2 cells vs. intracellular L. donovani), 23. Besides, the “Reduction in liver parasitemia” value in series [3] (37.5 mg/kg/day × 5 p.o.) is 17 ± 5%; in series [3] (75 mg/kg/day × 5 p.o., mean ± S.E.M.) it was 33% and 33 ± 7%.

For `CCCCCCCCCCCCCCCCOP(=O)([O-])OCC[N+](C)(C)C` [Miltefosine, miltefosine, reference compound], the “Reduction of liver infection” value in series [3] (10 mg/kg/day × 5 p.o.) worked out at 95 ± 2%.

For orientation: amount remaining means what is left of the initial amount, in per cent. Lower therefore signals a greater loss. As to `N=C(Nc1ccc(OCCCCCCCCn2ccnc2)cc1)c1ccccn1` [Compound 9h, N-(4-((8-(1H-imidazol-1-yl)octyl)oxy)phenyl) picolinimidamide], the IC50 in series [1] was determined as 360 ± 30 nM; with J774 macrophages, 11000 ± 1000 nM; on recombinant human CYP3A4, 47 ± 3 nM; in series [2], 1000 nM; in the series with HepG2 cells, 12000 ± 3000 nM. Moreover, the “CYP51 binding spectrum type” value in the series with L. donovani CYP51 is “typical Type II binding spectra”. The compound also displayed an amount remaining at 1 h, 3 μM in series [4] (human, liver microsomes) of 100%. Also, the “Degradation by human liver microsomes (in words)” value in series [4] (over a period of one hour, substrate 3 μM) is reported as “not degraded”.
